The record followed here is ChEMBL document CHEMBL2169798, “Discovery of a Plasmodium falciparum glucose-6-phosphate dehydrogenase 6-phosphogluconolactonase inhibitor (R,Z)-N-((1-ethylpyrrolidin-2-yl)methyl)-2-(2-fluorobenzylidene)-3-oxo-3,4-dihydro-2H-benzo[b][1,4]thiazine-6-carboxamide (ML276) that reduces parasite growth in vitro” (J Med Chem, 2012).

Series [1] can be described thus: Drug degradation in PBS buffer assessed as compound depletion at pH 7.4 after 24 hrs by RP-LCMS analysis in presence of glutathione. It is filed as physicochemical. Particulars: PBS buffer with glutathione, read-out: Drug metabolism. A digest of the protocol: (§1)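 Compound from a 1 mM DMSO stock, final 10 μM with 1% DMSO, in PBS pH 7.4 with 5 equivalents glutathione (from a 10 mM PBS stock), shaken in capped glass vials at 23 °C. Aliquots were analysed by RP-HPLC-MS on a C18 column at 0, 0.5, 1, 2, 4, 6, 18 and […]. Percent remaining versus 0 h was taken from peak AUC.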

A short description of series [2]: Drug degradation in PBS buffer assessed as compound depletion at pH 7.4 after 30 mins by RP-LCMS analysis in presence of glutathione. In kind it is physicochemical. Particulars: pH 7.4, 0.5 h. A digest of the protocol:
as §1

Series [3] can be described thus: Chemical stability in PBS buffer at pH 7.4 at 10 uM up to 18 hrs by RP-LCMS analysis in presence of glutathione. The note with it: pH 7.4, 18 h. It is filed as physicochemical. An outline of the steps: as §1
Series [4] deals with Plasma. The experiment in a line: Plasma protein binding in mouse at 1 uM. In kind it is ADME, cell-free.
The nature of series [5]: Aqueous solubility in pION's buffer at pH 6.2. It is filed as physicochemical.
Series [6] relates to Plasmodium falciparum. The experiment in a line: Antimalarial activity against chloroquine-resistant Plasmodium falciparum Dd2 cells assessed as Plasmodium falciparum growth inhibition after 72 hrs by isotopic drug sensitivity assay. It is filed as functional, organism-based. Particulars: Dd2, 72 h. An outline of the steps: (§2)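 Infected RBCs plated at 0.25% parasitemia (>70% rings), 1.25% hematocrit, hypoxanthine-free medium; serial compound concentrations, chloroquine control. 48 h incubation, then 0.5 μCi 3H-hypoxanthine for another 24 h. Cells harvested on glass fibre filters, radioactivity counted as growth measure. IC50 by non-linear regression; run twice, each in triplicate.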

Series [7] is described as follows: Permeability of the compound at donor pH 7.4 by PAMPA. It is filed as ADME. (In general: The PAMPA barrier holds no transporters, so it reflects passive diffusion.)
The subject of series [8] is Plasma. As to the kind of experiment: Plasma protein binding in human at 10 uM. In kind it is ADME, cell-free.
Series [9] in a line: Aqueous solubility in pION's buffer at pH 5. It is filed as physicochemical.
The test system of series [10] is Plasmodium falciparum. As to the kind of experiment: Competitive inhibition of Plasmodium falciparum glucose-6-phosphate dehydrogenase-6-phosphogluconolactonase using glucose-6-phosphate as substrate by Lineweaver-Burk plot analysis. A digest of the protocol: (§3)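 PfGluPho at 0.2 μg/mL final, with 0.005% Tween 20, 3.3 mM MgCl2, 1 mM TCEP and 0.05 M Tris. G6P was varied at 5 μM NADP+; NADP+ was varied at 25 μM G6P. Compound was titrated at the same time. NADPH fluorescence (ex340/em460) was followed for 10 min and initial slopes taken. Lineweaver-Burk plots gave Km and Vmax, and α came from a rate equation.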

The test system of the next series is Liver. The experiment in a line: Stability in mouse liver microsomes assessed as compound remaining after 1 hr. It is filed as ADME, Microsome. On the technique in general: Liver microsomes are a subcellular fraction often used to study metabolism.
In series [11] the test system is Plasma. The experiment in a line: Stability in human plasma assessed as compound remaining after 3 hrs. In kind it is ADME, cell-free.
For series [12], the system named is Plasmodium falciparum. The experiment in a line: Mixed type inhibition of Plasmodium falciparum glucose-6-phosphate dehydrogenase-6-phosphogluconolactonase using NADP+ as substrate by Lineweaver-Burk plot analysis. An outline of the steps:
as §3

Series [13] deals with Glucose-6-phosphate 1-dehydrogenase (Homo sapiens, UniProt P11413). The experiment in a line: Inhibition of human glucose-6-phosphate dehydrogenase after 90 mins by resazurin/diaphorasecoupled assay. An outline of the steps: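 Dose response with a top final concentration of […] and 0.8% final DMSO, in 50 mM Tris pH 7.5, 0.005% Tween 20 and 1 mg/mL BSA. The enzyme solution held 0.05 μg/mL hG6PD. The substrate solution held 0.64 mM G6P, 12 μM NADP+, 6.6 mM MgCl2, 2 U/mL diaphorase and 0.28 mM resazurin.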
Sequence of Glucose-6-phosphate 1-dehydrogenase (Homo sapiens, UniProt P11413) (P11413 whole entry): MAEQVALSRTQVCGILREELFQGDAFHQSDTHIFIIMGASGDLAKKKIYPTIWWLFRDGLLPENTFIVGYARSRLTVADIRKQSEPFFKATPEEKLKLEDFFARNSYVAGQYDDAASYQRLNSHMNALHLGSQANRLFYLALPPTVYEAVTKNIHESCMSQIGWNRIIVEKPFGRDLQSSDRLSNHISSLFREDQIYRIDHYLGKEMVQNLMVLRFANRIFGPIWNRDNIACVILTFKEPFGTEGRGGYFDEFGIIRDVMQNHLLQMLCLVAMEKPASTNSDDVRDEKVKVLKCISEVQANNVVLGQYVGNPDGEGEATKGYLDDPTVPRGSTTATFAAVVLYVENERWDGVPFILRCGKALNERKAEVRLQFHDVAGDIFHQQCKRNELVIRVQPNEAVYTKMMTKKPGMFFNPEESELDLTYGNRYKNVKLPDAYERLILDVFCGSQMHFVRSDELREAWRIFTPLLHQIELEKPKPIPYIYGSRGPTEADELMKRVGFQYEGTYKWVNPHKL
On the technique in general: Resazurin is reduced to fluorescent resorufin, in cell work by metabolically active cells.

The target in series [14] is T1, Glucose-6-phosphate 1-dehydrogenase (Plasmodium falciparum, UniProt Q25856).
T1 sequence (Q25856 whole entry): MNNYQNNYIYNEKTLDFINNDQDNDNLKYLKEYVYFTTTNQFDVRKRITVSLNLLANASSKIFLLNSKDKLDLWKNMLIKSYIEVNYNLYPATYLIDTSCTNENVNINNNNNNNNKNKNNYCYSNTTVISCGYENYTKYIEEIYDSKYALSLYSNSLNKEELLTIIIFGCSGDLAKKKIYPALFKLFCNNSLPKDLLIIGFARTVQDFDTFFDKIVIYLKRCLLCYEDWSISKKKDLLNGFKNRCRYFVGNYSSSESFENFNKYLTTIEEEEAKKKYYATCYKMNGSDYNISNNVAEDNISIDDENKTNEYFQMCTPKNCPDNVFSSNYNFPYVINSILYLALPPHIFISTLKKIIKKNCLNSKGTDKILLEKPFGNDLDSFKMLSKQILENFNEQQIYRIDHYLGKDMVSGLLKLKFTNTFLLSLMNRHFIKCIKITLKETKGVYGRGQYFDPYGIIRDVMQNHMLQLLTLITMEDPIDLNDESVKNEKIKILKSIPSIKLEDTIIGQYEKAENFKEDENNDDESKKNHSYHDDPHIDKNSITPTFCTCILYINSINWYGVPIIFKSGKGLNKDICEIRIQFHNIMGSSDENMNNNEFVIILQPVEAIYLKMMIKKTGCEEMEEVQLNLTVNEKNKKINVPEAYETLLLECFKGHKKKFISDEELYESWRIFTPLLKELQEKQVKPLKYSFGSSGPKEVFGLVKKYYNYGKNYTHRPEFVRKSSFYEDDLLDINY
As to the kind of experiment: Inhibition of Plasmodium falciparum glucose-6-phosphate dehydrogenase after 45 mins by orthogonal assay. An outline of the steps: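 Direct NADPH read without coupling: PfGluPho (0.4 μg/mL enzyme solution) in 50 mM Tris pH 7.5, 0.005% Tween 20, 1 mg/mL BSA; substrate 40 μM G6P, 6 μM NADP+, 6.6 mM MgCl2.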

Series [15] can be described thus: Permeability of the compound at donor pH 5 by PAMPA. It is filed as ADME.
Series [16] concerns Plasmodium falciparum. As to the kind of experiment: Antimalarial activity against chloroquine-sensitive Plasmodium falciparum 3D7 cells assessed as Plasmodium falciparum growth inhibition after 72 hrs by isotopic drug sensitivity assay. It is filed as functional, organism-based. The note with it: 3D7, 72 h. An outline of the steps:
as §2

Series [17] in a line: Aqueous solubility in PBS buffer at pH 7.4. In kind it is physicochemical.
Series [18] deals with T1, Glucose-6-phosphate 1-dehydrogenase. The experiment in a line: Inhibition of Plasmodium falciparum glucose-6-phosphate dehydrogenase after 2 hrs by resazurin/diaphorasecoupled assay.
Series [19] can be described thus: Blood brain barrier permeability of the compound at pH 7.4 by PAMPA. In kind it is ADME.
Series [20] in a line: Permeability of the compound at donor pH 6.2 by PAMPA. In kind it is ADME.
The subject of another series is Hepatocyte. As to the kind of experiment: Toxicity against Fa2N-4 immortalized human hepatocytes. It is filed as cell-based. Particulars: read-out: LC50 (the source's name).
For series [21], the system named is Plasma. As to the kind of experiment: Stability in mouse plasma assessed as compound remaining after 3 hrs. In kind it is ADME, cell-free.
Series [22] has as its system Plasma. The experiment in a line: Plasma protein binding in mouse at 10 uM. It is filed as ADME, cell-free.
The next series relates to Liver microsomes. The experiment in a line: Stability in human liver microsomes assessed as compound remaining after 1 hr. It is filed as ADME, Microsome.
Series [23] deals with Plasma. As to the kind of experiment: Plasma protein binding in human at 1 uM. In kind it is ADME, cell-free.
Series [24] is described as follows: Aqueous solubility in pION's buffer at pH 7.4. In kind it is physicochemical.

Each structure is given as a SMILES string. Values after ≈ are worked out from the molar mass of the structure shown. Active and inactive are the calls of the source. No cut-off for these calls is given here.

For the compound `C=C(CC)C(=O)c1ccc(OCC(=O)O)c(Cl)c1Cl` [ETHACRYNIC ACID], the degraded at 24 h in [1] is 97%. The Drug metabolism entry in [2] is reported as “Active”. In series [3], the Stability result is given as “Stable”.
The solubility is how much of the substance goes into solution per volume. Higher therefore signals much dissolved substance. Broadly, the IC50 is the concentration that gives 50% inhibition. As for `CCN1CCC[C@@H]1CNC(=O)c1ccc2c(c1)NC(=O)/C(=C/c1ccccc1F)S2`, the PPB in the series with Plasma [4] is on record as 98.95%; in the series with Plasma [8] it was 97.98%; in the series with Plasma [22] it was 98.34%; with Plasma [23], 98.39%. For the same compound, the solubility in [5] was more than 296 µM; in series [9] it was more than 296 µM; in [17], 166 µM (≈ 70.6 µg/mL); in series [24], 69 µM (≈ 29.4 µg/mL). The IC50 in the series on Plasmodium falciparum [6] was 3.71 µM; in [13] it was more than 80 µM; in series [14], 1.9 µM; in the series with Plasmodium falciparum [16], 2.34 µM; in series [18], 0.9 µM. Besides, the permeability in series [7] came out at 806 ×10⁻⁶ cm/s; in [15] it was 29 ×10⁻⁶ cm/s; in [19], 233 ×10⁻⁶ cm/s; in [20] it was 737 ×10⁻⁶ cm/s. In addition, the inhibition entry with Plasmodium falciparum [10] and with Plasmodium falciparum [12] was “Active” throughout. The Stability with Liver came to 37.57%; with Plasma [11], 90.98%; with Plasma [21], 80.84%; in the series on Liver microsomes, 60.53%. Moreover, the CC50 with Hepatocyte is more than 50 µM.
On to `CCN1CCCC1CNC(=O)c1ccc2c(c1)NC(=O)/C(=C/c1ccccc1Cl)S2` (centres undefined), for which the IC50 in series [13] was more than 80 µM; in [14], 3.3 µM; in series [18], 2.56 µM.
As to `CCN1CCC[C@H]1CNC(=O)c1ccc2c(c1)NC(=O)/C(=C/c1ccccc1F)S2`, the IC50 in [13] is more than 80 µM; in series [14] it was 4.7 µM; in series [18], 6.6 µM.
On to `COc1cccc(/C=C2\Sc3ccc(C(=O)NCCN4CCCCCC4)cc3NC2=O)c1`, for which the values for the IC50 in series [13], in series [14] and in series [18] were more than 80 µM, 58.5 µM and more than 80 µM, respectively.
In the case of `CCN(CC)CCNC(=O)c1ccc2c(c1)NC(=O)/C(=C/c1ccccc1)S2`, the IC50 in series [13] is more than 80 µM; in series [14], 18.4 µM; in series [18], 8.8 µM.
